The record followed here is ChEMBL document CHEMBL1153016, “Dopamine- and tyramine-based derivatives of triazenes: activation by tyrosinase and implications for prodrug design” (Eur J Med Chem, 2009).

B1: Tyrosinase (Agaricus bisporus), O42713 (protein)
chain: MSLIATVGPTGGVKNRLNIVDFVKNEKFFTLYVRSLELLQAKEQHDYSSFFQLAGIHGLPFTEWAKERPSMNLYKAGYCTHGQVLFPTWHRTYLSVLEQILQGAAIEVAKKFTSNQTDWVQAAQDLRQPYWDWGFELMPPDEVIKNEEVNITNYDGKKISVKNPILRYHFHPIDPSFKPYGDFATWRTTVRNPDRNRREDIPGLIKKMRLEEGQIREKTYNMLKFNDAWERFSNHGISDDQHANSLESVHDDIHVMVGYGKIEGHMDHPFFAAFDPIFWLHHTNVDRLLSLWKAINPDVWVTSGRNRDGTMGIAPNAQINSETPLEPFYQSGDKVWTSASLADTARLGYSYPDFDKLVGGTKELIRDAIDDLIDERYGSKPSSGARNTAFDLLADFKGITKEHKEDLKMYDWTIHVAFKKFELKESFSLLFYFASDGGDYDQENCFVGSINAFRGTAPETCANCQDNENLIQEGFIHLNHYLARDLESFEPQDVHKFLKEKGLSYKLYSRGDKPLTSLSVKIEGRPLHLPPGEHRPKYDHTQARVVFDDVAVHVIN

The first series is filed under the species Homo sapiens. In words: Stability assessed as hydrolytic half life in 80% human plasma at 10 uM by HPLC analysis.
Settings: not given
One may read the half-life as how long it takes for the measured level to halve. Turning to `CCOC(=O)c1ccc(/N=N/N(C)C(=O)NCCc2ccc(O)c(O)c2)cc1`, the half-life at 10 µM is 14.7 h.

With `Cc1ccc(/N=N/N(C)C(=O)NCCc2ccc(O)c(O)c2)cc1`, the half-life at 10 µM is 5.66 h.

Consider `CC(=O)c1ccc(/N=N/N(C)C(=O)NCCc2ccc(O)c(O)c2)cc1`, for which the half-life at 10 µM was 9.3 h.

As for `CCOC(=O)c1ccc(/N=N/N(C)C(=O)NCCc2ccc(O)cc2)cc1`, the half-life at 10 µM was 71.5 h.

Test system in a further series: not listed separately
The series is described as follows: Chemical stability in phosphate buffer of pH 7.4 at 10 uM by HPLC analysis. The format is physicochemical. Particulars: pH 7.4, 10 µM. The gist of the method:
(§1)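 Hydrolysis at 37 °C in pH 7.4 PBS containing 20% DMSO, substrate 10^-5 M. Aliquots analysed by reversed-phase HPLC with UV at 300 nm to give half-life.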
In turn, `CC(=O)c1ccc(/N=N/N(C)C(=O)NCCc2ccc(O)cc2)cc1` had a Stability of 15 days.

`Cc1ccc(/N=N/N(C)C(=O)NCCc2ccc(O)c(O)c2)cc1`: the Stability came out at 2 days.

In the case of `CN(/N=N/c1ccc(C#N)cc1)C(=O)NCCc1ccc(O)cc1`, the Stability was 15 days.

In turn, `CCOC(=O)c1ccc(/N=N/N(C)C(=O)NCCc2ccc(O)cc2)cc1` showed a Stability of 15 days.

Test system in the next series: not listed separately
The series is described as follows: Chemical stability of the assessed as hydrolytic half life in phosphate buffer of pH 7.4 at 10 uM by HPLC analysis.
Settings: not given
The format is physicochemical. The method in brief:
as §1
In the case of `CCOC(=O)c1ccc(/N=N/N(C)C(=O)NCCc2ccc(O)c(O)c2)cc1`, the half-life at 10 µM was 20.8 h.

Turning to `CC(=O)c1ccc(/N=N/N(C)C(=O)NCCc2ccc(O)c(O)c2)cc1`, the half-life at 10 µM is 15.1 h.

With `Cc1ccc(/N=N/N(C)C(=O)NCCc2ccc(O)cc2)cc1`, the half-life at 10 µM is 364 h.

The test system of a further series is tyrosinase. In words: Stability assessed as half life at 50 uM by HPLC analysis in presence of mushroom tyrosinase. The format is ADME.
Settings: not given
The gist of the method:
(§2)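 Mushroom tyrosinase at 100U/mL in pH 7.4 phosphate buffer (2.4 mL) with DMSO (0.6 mL), 37 °C. Prodrug added from 10^-2 M stock, final substrate 5 x 10^-5 M, incubated with gentle stirring. Consumption followed by HPLC with UV at 300 nm, giving half-life of activation. Km and Vmax determined; turnover number derived from Vmax.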
As for `CCOC(=O)c1ccc(/N=N/N(C)C(=O)NCCc2ccc(O)c(O)c2)cc1`, the half-life at 50 µM is 0.102 h.

Regarding `CC(=O)c1ccc(/N=N/N(C)C(=O)NCCc2ccc(O)cc2)cc1`, the half-life at 50 µM amounted to 0.217 h.

Turning to `Cc1ccc(/N=N/N(C)C(=O)NCCc2ccc(O)c(O)c2)cc1`, the half-life at 50 µM amounted to 0.14 h.

`CN(/N=N/c1ccc(C#N)cc1)C(=O)NCCc1ccc(O)cc1`: the half-life at 50 µM was 0.197 h.

In the case of `CC(=O)c1ccc(/N=N/N(C)C(=O)NCCc2ccc(O)c(O)c2)cc1`, the half-life at 50 µM amounted to 0.165 h.

Take `Cc1ccc(/N=N/N(C)C(=O)NCCc2ccc(O)cc2)cc1`: the half-life at 50 µM stood at 0.303 h.

With `CCOC(=O)c1ccc(/N=N/N(C)C(=O)NCCc2ccc(O)cc2)cc1`, the half-life at 50 µM was 0.215 h.

A further series deals with T1, Tyrosinase (Agaricus bisporus) (UniProt O42713).
T1 sequence (whole entry): B1 chain
The series is described as follows: Binding affinity to Mushroom tyrosinase assessed as compound turnover by HPLC analysis.
Settings: not given
The method in brief: as §2
For the molecule `NCCc1ccc(O)cc1`, the Activity was 25.9 s⁻¹.

For the molecule `CCOC(=O)c1ccc(/N=N/N(C)C(=O)NCCc2ccc(O)c(O)c2)cc1`, the Activity came out at 6 s⁻¹.

Regarding `NCCc1ccc(O)c(O)c1`, the Activity amounted to 439 s⁻¹.

For the molecule `CN(/N=N/c1ccc(C#N)cc1)C(=O)NCCc1ccc(O)cc1`, the Activity came to 0.6 s⁻¹.

Test system in a further series: not listed separately
In words: Ratio of chemical stability in phosphate buffer of pH 7.4 to chemical stability in human plasma. The format is ADME.
Settings: not given
Consider `CCOC(=O)c1ccc(/N=N/N(C)C(=O)NCCc2ccc(O)c(O)c2)cc1`, for which the Ratio is 1.5.

For the molecule `Cc1ccc(/N=N/N(C)C(=O)NCCc2ccc(O)c(O)c2)cc1`, the Ratio was found to be 1.5.

With `CC(=O)c1ccc(/N=N/N(C)C(=O)NCCc2ccc(O)c(O)c2)cc1`, the Ratio came out at 1.5.

The subject of a further series is Plasma. In words: Stability in 80% human plasma at 10 uM by HPLC analysis. The format is ADME, cell-free.
Settings: not given
The method in brief: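 Pooled heparinised human plasma from healthy donors, stored at –70 °C, diluted to 80% (v/v) with pH 7.4 isotonic phosphate buffer. Substrate 10^-5 M, incubated at 37 °C. At intervals, 200 µL aliquots quenched in 400 µL acetonitrile and centrifuged; supernatant analysed by HPLC for substrate and products to give half-life.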
`CC(=O)c1ccc(/N=N/N(C)C(=O)NCCc2ccc(O)cc2)cc1` gave a Stability of 2 days.

The molecule `CN(/N=N/c1ccc(C#N)cc1)C(=O)NCCc1ccc(O)cc1` had a Stability of 2 days.

`Cc1ccc(/N=N/N(C)C(=O)NCCc2ccc(O)cc2)cc1` returned a Stability of 2 days.

Substrate in another series: CCOC(=O)c1ccc(/N=N/N(C)C(=O)NCCc2ccc(O)c(O)c2)cc1
The series is described as follows: (§3) Activity at mushroom tyrosinase. Particulars: Agaricus bisporus. The method in brief: as §2
For orientation: Km means the concentration of substrate that gives half-maximal velocity. What is called Vmax is the rate approached at saturating substrate. B1: the Km came out at 710 µM and the Vmax was 0.31 mM/min.

Substrate in the next series: CN(/N=N/c1ccc(C#N)cc1)C(=O)NCCc1ccc(O)cc1
Described as §3. Particulars: Agaricus bisporus. The method in brief:
as §2
In the case of B1, the Km stood at 310 µM and the maximum rate (Vmax) is 0.03 mM/min.

Test system in another series: not listed separately
The series is described as follows: Apparent partition coefficient in phosphate buffer of pH 7.4 by HPLC analysis.
Settings: not given
The format is physicochemical. The gist of the method:
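Log Pexp measured at room temperature in 1-octanol/pH 7.4 phosphate buffer, phases mutually pre-saturated. Compound dissolved in octanol and shaken 30 min to equilibrium. Each phase analysed by HPLC, octanol phase first diluted 1:10 in acetonitrile. P taken as the ratio of octanol to buffer peak area.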
Broadly, the logD is lipophilicity at a set pH, counting ionised and neutral species. For `CCOC(=O)c1ccc(/N=N/N(C)C(=O)NCCc2ccc(O)c(O)c2)cc1`, the logD came to 3.78.

For `CC(=O)c1ccc(/N=N/N(C)C(=O)NCCc2ccc(O)cc2)cc1`, the log distribution coefficient (logD) was found to be 3.25.

Turning to `Cc1ccc(/N=N/N(C)C(=O)NCCc2ccc(O)c(O)c2)cc1`, the logD was found to be 4.17.

In the case of `CN(/N=N/c1ccc(C#N)cc1)C(=O)NCCc1ccc(O)cc1`, the logD was found to be 2.89.

Consider `CC(=O)c1ccc(/N=N/N(C)C(=O)NCCc2ccc(O)c(O)c2)cc1`, for which the pH-dependent lipophilicity (logD) came to 3.24.

For the molecule `Cc1ccc(/N=N/N(C)C(=O)NCCc2ccc(O)cc2)cc1`, the log distribution coefficient (logD) was 3.9.

Regarding `CCOC(=O)c1ccc(/N=N/N(C)C(=O)NCCc2ccc(O)cc2)cc1`, the logD turned out to be 3.96.
